According to ChEMBL document CHEMBL1782026, “Synthesis and biological evaluation of 1α,25-dihydroxyvitamin D(3) analogues hydroxymethylated at C-26” (2011):
Active and inactive are the calls of the source. The calls are words filed in the database; no cut-off is given here.

Tests used:
SW480-ADH [1] = assay: Induction of E-cadherin expression in human SW480-ADH cell at 10^-7 M after 48 hrs by Western blot analysis; type: functional, cell-based
Procedure, shortened: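 SW480-ADH cells grown in RPMI with 10% FCS, GlutaMAX and penicillin/streptomycin. Treated 48 h at 10^-7 M in charcoal-treated FCS medium; controls received matching vehicle. Anti-E-cadherin Western blot with β-tubulin as loading control and ECL detection. Values are mean fold-increase from two experiments.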

MCF7 [2] = assay: Antiproliferative activity against human MCF7 cells assessed as DNA level at 100 nM measured after 6 days by calorimetric analysis; type: functional; conditions: MCF7, 144 h, read-out: GI
Procedure, shortened: (§1)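 MCF-7 cells in DMEM F12 with 5% FBS at 37 °C, 5% CO2, seeded at 100 000 cells/well in six-well plates. After 24 h, treated in triplicate for 6 days with graded doses or 0.1% ethanol vehicle; medium and ligand replaced every other day. DNA content by Burton assay, expressed as percent of vehicle control; three independent experiments, mean ± SD.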

[3] = target: T1, Vitamin D3 receptor (Homo sapiens) (UniProt P11473); assay: Transactivation of human VDR transfected in human SW480-ADH cells assessed as vitamin D response element-mediated transcriptional activity measured 8 hrs post infection by luciferase reporter gene assay; type: cell-based
T1 sequence (whole entry): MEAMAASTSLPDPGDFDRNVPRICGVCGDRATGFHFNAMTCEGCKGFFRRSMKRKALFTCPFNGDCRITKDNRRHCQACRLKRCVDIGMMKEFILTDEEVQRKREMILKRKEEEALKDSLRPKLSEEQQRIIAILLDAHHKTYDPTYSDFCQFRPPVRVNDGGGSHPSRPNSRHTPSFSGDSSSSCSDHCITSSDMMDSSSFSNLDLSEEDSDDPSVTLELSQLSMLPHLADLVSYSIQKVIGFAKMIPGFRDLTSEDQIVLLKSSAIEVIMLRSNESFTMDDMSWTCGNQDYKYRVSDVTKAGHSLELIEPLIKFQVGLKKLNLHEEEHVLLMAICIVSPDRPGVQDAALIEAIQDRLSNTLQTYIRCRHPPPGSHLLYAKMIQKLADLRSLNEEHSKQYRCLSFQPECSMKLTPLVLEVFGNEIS
Procedure, shortened: (§2)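 SW480-ADH cells, transfected in triplicate (JetPEI) with 4VDRE-DR3-tk-LUC reporter, four tandem consensus DR3 VDREs upstream of HSV tk promoter. Treated with graded concentrations in charcoal-treated FCS medium, read at 8 or 48 h. Firefly luciferase normalized to Renilla by dual luciferase assay; mean ± SD, n = 3.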

SW480-ADH [4] = assay: Induction of differentiation of human SW480-ADH cells to adhesive epithelial phenotype at 10^-7 M after 48 hrs by phase-contrast microscopy; type: functional, cell-based
Procedure, shortened: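 SW480-ADH cells in RPMI/10% FCS were exposed for 48 h to 10^-7 M compound or vehicle in charcoal-treated FCS medium. Adhesive epithelial morphology was judged by phase-contrast microscopy; a representative experiment is shown.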

[5] = target: T1, Vitamin D3 receptor (Homo sapiens); assay: Transactivation of human VDR transfected in human SW480-ADH cells assessed as vitamin D response element-mediated transcriptional activity measured 48 hrs post infection by luciferase reporter gene assay; type: cell-based; procedure, shortened: as §2
MCF7 [6] = assay: Antiproliferative activity against human MCF7 cells assessed as DNA level at 1 nM measured after 6 days by calorimetric analysis; type: functional; conditions: MCF7, 144 h, read-out: GI; procedure, shortened: as §1
MCF7 [7] = assay: Antiproliferative activity against human MCF7 cells assessed as DNA level measured after 6 days by calorimetric analysis; type: functional, cell-based; procedure, shortened: as §1
MCF7 [8] = assay: Antiproliferative activity against human MCF7 cells assessed as DNA level at 10 nM measured after 6 days by calorimetric analysis; type: functional; conditions: MCF7, 144 h, read-out: GI; procedure, shortened: as §1
[9] = target: T1, Vitamin D3 receptor (Homo sapiens); assay: Transactivation of human VDR transfected in african green monkey COS7 cells after 24 hrs by luciferase reporter gene assay; type: cell-based; conditions: COS-7
Procedure, shortened: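 Transfected 16 h (Polyfect) with 62.5 ng WT VDR expression plasmid and 125 ng rat 24-hydroxylase promoter VDRE-luciferase. Then treated 24 h with graded concentrations in DMEM with 1% bovine growth serum, lysed, and assayed by dual luciferase; ±SD.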

| SMILES | Activity (SW480-ADH [1]) | inhibition of growth at 0.1 µM (MCF7 [2]) | Activity [3] | Activity (SW480-ADH [4]) | Activity [5] | inhibition of growth at 0.001 µM (MCF7 [6]) | growth inhibition (GI) (MCF7 [7]) | inhibition of growth at 0.01 µM (MCF7 [8]) | Activity [9] |
| --- | --- | --- | --- | --- | --- | --- | --- | --- | --- |
| C=C1/C(=C\C=C2/CCC[C@]3(C)[C@@H]([C@H](C)CCC[C@@](C)(O)CCO)CC[C@@H]23)C[C@@H](O)C[C@@H]1O | Active | 53% | Dose-dependent effect | Active | Dose-dependent effect |  |  |  |  |
| C=C1/C(=C\C=C2/CCC[C@]3(C)[C@@H]([C@H](C)CCCC(C)(C)O)CC[C@@H]23)C[C@@H](O)C[C@@H]1O [CALCITRIOL] |  | 66% |  |  |  | 15% | Dose-dependent effect | 50% |  |
| C=C1/C(=C\C=C2/CCC[C@]3(C)[C@@H]([C@H](C)CCC[C@@](C)(O)[C@@H](C)CO)CC[C@@H]23)C[C@@H](O)C[C@@H]1O | Active | 65% | Dose-dependent effect | Active | Dose-dependent effect |  |  |  | Active |
